In ChEMBL document CHEMBL4715822, “Structure-based lead optimization to improve antiviral potency and ADMET properties of phenyl-1H-pyrrole-carboxamide entry inhibitors targeted to HIV-1 gp120” (Eur J Med Chem, 2018):
≈ marks a conversion by molar mass, not a printed value.

Experiments:
[1] = Inhibition of HIV1 gp120-mediated cell-cell fusion between viral envelope expressing in human HL2/3 cells to CD4/CCR5 receptor expressing in human TZM-bl cells after 1 hr by luciferase reporter gene assay; assay type: cell-based; details: Human immunodeficiency virus 1, HL2/3, 1 h
[2] = Cytotoxicity against dog Cf2Th-CCR5 cells assessed as reduction in cell viability incubated for 48 hrs by XTT assay; assay type: cell-based, Canis lupus familiaris; details: for CC50: cf2th-ccr5, 48 h
MT2 = test: (§1) Cytotoxicity against human MT2 cells assessed as reduction in cell viability incubated for 4 days by XTT assay; assay type: cell-based; details: mt2, 96 h, time 4 day
[3] = Induction viral infection in pseudovirus HIV1 ADA infected in dog Cf2Th-CCR5 cells incubated for overnight followed by pretreated for 30 mins and added to cells measured after 48 hrs by luciferase-based assay; assay type: cell-based; details: human immunodeficiency virus 1, cf2th-ccr5, 48.5 h
[4] = test system: Human immunodeficiency virus 1; test: Antiviral activity against HIV-1 ADA infected in human MOLT-4 cells assessed as reduction in viral transmission to TZM-bl cells incubated for 48 hrs by luciferase based assay; assay type: functional, organism-based; details: Human immunodeficiency virus 1, ADA, MOLT-4, 48 h
[5] = test system: Human immunodeficiency virus 1; test: Antiviral activity against pseudovirus HIV-1 HXB-2 harboring Env M434I mutant infected in human U87.CD4.CXCR4 cells assessed as reduction in viral infection pretreated for 30 mins before viral infection and measured after 3 days by luciferase based assay; assay type: functional, cell-based, M:B_HXB2R
Outline: (§2)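 Pseudoviruses made in HEK293T by co-transfecting an Env-deleted backbone (pSG3Δenv or pNL4-3.Luc.R-.E-) with an HXB-2 Env plasmid carrying single or double substitutions; Env sequences confirmed by sequencing. Virus pretreated 30 min with graded compound, added to U87-CD4-CXCR4 cells (1 × 10⁴/well, plated overnight), incubated 3 days. Cells lysed, luciferase measured, IC50 calculated.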

[6] = Cytotoxicity against human PBMC cells assessed as reduction in cell viability incubated for 1 hr followed by complete medium addition and measured after 48 hrs by XTT assay; assay type: cell-based
[7] = test system: Human immunodeficiency virus 1; test: Antiviral activity against HIV-1 HXB-2 infected in human TZM-bl cells assessed as reduction in viral infection pretreated for 30 mins before viral infection and measured after 3 days by luciferase based single cycle infection assay; assay type: functional, organism-based; details: Human immunodeficiency virus 1, M:B_HXB2R
TZM = test: (§3) Cytotoxicity against human TZM-bl cells assessed as reduction in cell viability incubated for 3 days by XTT assay; assay type: cell-based; details: tzm, 72 h, time 3 day
[8] = Antiviral activity against HIV-1 3B infected in human MT2 cells assessed as reduction in viral infection pretreated for 30 mins before viral infection and measured after 4 days by ELISA based multi cycle infection assay; assay type: functional, cell-based; details: Human immunodeficiency virus 1, M:B_HXB2R
[9] = as §3; assay type: cell-based; details: TZM-bl cells, time 3 day
[10] = as §1; assay type: cell-based; details: MT2 cells, time 4 day
[11] = test system: Human immunodeficiency virus 1; test: Antiviral activity against HIV-1 3B infected in human H9 cells assessed as reduction in viral transmission to TZM-bl cells incubated for 48 hrs by luciferase based assay; assay type: functional, organism-based; details: Human immunodeficiency virus 1, 3B, H9, 48 h
[12] = test system: Human immunodeficiency virus 1; test: Antiviral activity against pseudovirus HIV-1 HXB-2 harboring Env A204D mutant infected in human U87.CD4.CXCR4 cells assessed as reduction in viral infection pretreated for 30 mins before viral infection and measured after 3 days by luciferase based assay; assay type: functional, cell-based, M:B_HXB2R; outline: as §2
[13] = test system: Human immunodeficiency virus 1; test: Antiviral activity against pseudovirus HIV-1 HXB-2 harboring Env I424F mutant infected in human U87.CD4.CXCR4 cells assessed as reduction in viral infection pretreated for 30 mins before viral infection and measured after 3 days by luciferase based assay; assay type: functional, cell-based, M:B_HXB2R; outline: as §2
[14] = Solubility in 5% DMSO at pH 7.4 at 500 uM incubated for 90 mins in shaker by spectrophotometry; assay type: physicochemical
Outline: (§4)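 DMSO stock diluted to 500 μM in universal aqueous buffer pH 7.4 with 2 or 5% DMSO final; quadruplicate, 90 min shaking at room temperature in filter plate, vacuum filtered; filtrate in 20% acetonitrile read by UV absorbance at six wavelengths. Filtrate/standard ratio binned as ~500, 100–500 or <100 μM.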

[15] = Solubility in 2 % DMSO at pH 7.4 at 500 uM incubated for 90 mins in shaker by spectrophotometry; assay type: physicochemical; outline: as §4
[16] = Apparent permeability across apical to basolateral side in human Caco2 cells incubated for 2 hrs by LC-MS/MS analysis; assay type: ADME, cell-based, Caco-2; details: Caco-2
Outline: (§5)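 Caco-2 monolayers grown three weeks to differentiate; compound in transport buffer pH 7.4 (glucose, 10 mM HEPES, HBSS) added apical (A-B) or basal (B-A) side, with or without 100 μM verapamil; 2 h incubation, both sides sampled. Lucifer yellow 100 μM on A side checks integrity (≤2% transport). Papp = (dQ/dt)/(C0 × A); efflux ratio = Papp(B→A)/Papp(A→B).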

[17] = Apparent permeability across basolateral to apical side in human Caco2 cells incubated for 2 hrs by LC-MS/MS analysis; assay type: ADME, cell-based, Caco-2; details: Caco-2; outline: as §5
[18] = Metabolic stability in human liver microsomes assessed as parent compound remaining at 3 uM incubated for 120 mins by LC-MS/MS analysis; assay type: ADME, Microsome; details: read-out: Stabilty
[19] = Metabolic stability in human liver microsomes assessed as intrinsic clearance at 3 uM incubated for 120 mins by LC-MS/MS analysis; assay type: ADME, Microsome; details: read-out: CLH
[20] = Protein binding in human plasma assessed as unbound fraction at 5 uM by LC-MS/MS analysis; assay type: ADME, cell-free

Row | Compound | CC50 (MT2) [µM] | IC50 [7] [nM] | CC50 (TZM) [µM] | IC50 [8] [nM] | also measured
1 | CC1(C)CC(NC(=O)C(=O)Nc2ccc(Cl)cc2)CC(C)(C)N1 | – | – | – | – | IC50 [1]: 9.1 µM; CC50 [2]: > 60 µM
2 | NC[C@@H](NC(=O)c1ccc(-c2ccc(C(F)(F)F)cc2)[nH]1)c1ncc(CO)s1 | 32 | – | – | – | Activity [3]: Non-Toxic; CC50 [2]: 37.7 µM; IC50 [4]: 1000 nM; IC50 [5]: 970 nM; CC50 at 49 h [6]: 61 µM
3 | Cc1c(F)cc(-c2ccc(C(=O)N[C@@H](CN)c3ncc(CO)s3)[nH]2)cc1F | 27 | 470 | 33.2 | 200 | –
4 | NC[C@@H](NC(=O)c1ccc(-c2cc(F)c(Cl)c(F)c2)[nH]1)c1ncc(CO)o1 | – | – | – | – | CC50 at 72 h [9]: 30.9 µM; CC50 at 96 h [10]: 44.7 µM
5 | NC[C@@H](NC(=O)c1ccc(-c2cc(F)c(Cl)c(F)c2)[nH]1)c1nc(CO)cs1 | 29.6 | – | 27.7 | – | –
6 | Cc1c(F)cc(-c2ccc(C(=O)N[C@@H](CN)c3nc(CO)cs3)[nH]2)cc1F | 25.5 | 180 | 18.5 | 180 | –
7 | Cc1c(F)cc(-c2ccc(C(=O)N[C@H](CN)c3ncc(CO)s3)[nH]2)cc1F | 26.8 | 200 | 32.9 | 200 | –
8 | NC[C@@H](NC(=O)c1ccc(-c2cc(F)c(C(F)(F)F)c(F)c2)[nH]1)c1ncc(CO)s1 | – | – | – | – | CC50 at 72 h [9]: 23.5 µM; CC50 at 96 h [10]: 15.5 µM
9 | NC[C@H](NC(=O)c1ccc(-c2cc(F)c(Cl)c(F)c2)[nH]1)c1ncc(CO)s1 | – | – | – | – | CC50 at 72 h [9]: 39.5 µM; CC50 at 96 h [10]: 37 µM; CC50 at 49 h [6]: > 60 µM
10 | CNC[C@H](NC(=O)c1ccc(-c2cc(F)c(Cl)c(F)c2)[nH]1)c1nc(CO)cs1 | 18.8 | 230 | 18 | 180 | –
11 | CC(C)(O)c1csc([C@H](CN)NC(=O)c2ccc(-c3cc(F)c(Cl)c(F)c3)[nH]2)n1 | 16.6 | 230 | 28.4 | 250 | –
12 | NC[C@@H](NC(=O)c1ccc(-c2ccc(C(F)(F)F)c(F)c2)[nH]1)c1nc(CO)c(CO)s1 | 72.4 | 1800 | > 65.4 | 2000 | –
13 | COC(C)(C)c1csc([C@@H](CN)NC(=O)c2ccc(-c3cc(F)c(Cl)c(F)c3)[nH]2)n1 | 29.5 | 9300 | 39.6 | 6100 | –
14 | CNC[C@@H](NC(=O)c1ccc(-c2ccc(C(F)(F)F)cc2)[nH]1)c1nc(CO)cs1 | 19.8 | 620 | 23.5 | 600 | –
15 | NC[C@H](NC(=O)c1ccc(-c2ccc(C(F)(F)F)cc2)[nH]1)c1ncc(CO)s1 | 36 | – | 35.6 | – | –
16 | NC[C@H](NC(=O)c1ccc(-c2cc(F)c(Cl)c(F)c2)[nH]1)c1nc(CO)cs1 | – | – | – | – | CC50 at 72 h [9]: 42.1 µM; CC50 at 96 h [10]: 32.6 µM; Activity [3]: Non-Toxic; CC50 at 48 h ([2]; Cf2Th-CCR5 cells): > 51 µM; IC50 [11]: 79 nM; IC50 [4]: 440 nM; IC50 [12]: 870 nM; IC50 [13]: 1300 nM; solubility kinetic at […], 500 µM [14]: 500 µM (≈ 206 µg/mL); solubility kinetic at […], 500 µM [15]: 100 µM (≈ 41.3 µg/mL); Papp A→B at 2 h [16]: 0.471 ×10⁻⁶ cm/s; Papp B→A at 2 h [17]: 17 ×10⁻⁶ cm/s; remaining at 2 h, 3 µM [18]: 90.4%; microsomal CLint at 3 µM [19]: 1.6 µL/min/mg; fraction unbound at 5 µM [20]: 0.00281; CC50 at 49 h [6]: 61 µM

Row | Compound | CC50 (MT2) [µM] | IC50 [7] [nM] | CC50 (TZM) [µM] | IC50 [8] [nM] | also measured
17 | Cc1c(F)cc(-c2ccc(C(=O)N[C@H](CN)c3nc(CO)cs3)[nH]2)cc1F | 15.9 | 540 | 20.6 | 600 | –
18 | NC[C@H](NC(=O)c1ccc(-c2cc(F)c(C(F)(F)F)c(F)c2)[nH]1)c1ncc(CO)s1 | – | – | – | – | CC50 at 72 h [9]: 23 µM; CC50 at 96 h [10]: 14.3 µM
19 | CNC[C@@H](NC(=O)c1ccc(-c2cc(F)c(Cl)c(F)c2)[nH]1)c1nc(CO)cs1 | 24 | 250 | 23.8 | 400 | –
20 | CC(C)(O)c1csc([C@@H](CN)NC(=O)c2ccc(-c3cc(F)c(Cl)c(F)c3)[nH]2)n1 | 18 | 560 | 27.2 | 800 | –
21 | NC[C@@H](NC(=O)c1ccc(-c2ccc(C(F)(F)F)c(F)c2)[nH]1)c1nc(CO)cs1 | 20.5 | – | 17.3 | – | –
22 | NC[C@H](NC(=O)c1ccc(-c2cc(F)c(Cl)c(F)c2)[nH]1)c1ncc(CO)o1 | – | – | – | – | CC50 at 72 h [9]: 27.7 µM; CC50 at 96 h [10]: 26.5 µM
23 | NC[C@@H](NC(=O)c1ccc(-c2cc(F)c(Cl)c(F)c2)[nH]1)c1ncc(CO)s1 | – | – | – | – | CC50 at 72 h [9]: 20.6 µM; CC50 at 96 h [10]: 17.4 µM
24 | NC[C@H](NC(=O)c1ccc(-c2ccc(C(F)(F)F)cc2)[nH]1)c1nc(CO)cs1 | 16.3 | 470 | 24.4 | 300 | –
25 | NC[C@H](NC(=O)c1ccc(-c2cc(F)c(Cl)c(F)c2)[nH]1)c1nc(CO)c(CO)s1 | 96.7 | 2300 | > 70 | 3000 | –
26 | NC[C@H](NC(=O)c1ccc(-c2ccc(C(F)(F)F)c(F)c2)[nH]1)c1nc(CO)c(CO)s1 | 92.3 | 3100 | > 65 | 3600 | –
27 | NC[C@@H](NC(=O)c1ccc(-c2ccc(C(F)(F)F)cc2)[nH]1)c1nc(CO)cs1 | 15.1 | 900 | 27.6 | 1750 | –
28 | NC[C@@H](NC(=O)c1ccc(-c2ccc(C(F)(F)F)c(F)c2)[nH]1)c1ncc(CO)s1 | 21.5 | 200 | 18.5 | 240 | –
29 | NC[C@H](NC(=O)c1ccc(-c2ccc(C(F)(F)F)c(F)c2)[nH]1)c1ncc(CO)s1 | 25.6 | 440 | 30.5 | 250 | –
30 | NC[C@@H](NC(=O)c1ccc(-c2cc(F)c(Cl)c(F)c2)[nH]1)c1nc(CO)c(CO)s1 | 89.9 | 2700 | 53 | 3340 | –
31 | CNC[C@H](NC(=O)c1ccc(-c2ccc(C(F)(F)F)cc2)[nH]1)c1nc(CO)cs1 | 17 | 310 | 22.4 | 100 | –
